Bioassay records from PubChem BioAssay.
BaF3 tox = parental Ba/F3 cell viability inhibition, counter-screen for JAK2V617F inhibitor project, murine pro-B, CellTiter-Glo luminescence; CellTiter-Glo ATP luminescence; inhibition, % at 5.6 µM; actives 1.1% (n = 220,000); AID 1486, 2009;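 active = inhibition above a per-campaign cutoff, the mean inhibition of all tested compounds plus 3 SD, cut at about 27% in these data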;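 note: 0% = DMSO wells and 100% = JAK Inhibitor I control wells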
IEC-6 cytotox = cytotoxicity in IEC-6 intestinal epithelial cells, primary screen, cytotoxicity control for KLF5 inhibitor project, cell-based, luminescence | actives 0.78% (n = 290,000) | inhibition, % at 5 µM | IEC-6 cytotoxicity, luminescence viability | AID 1825, 2009;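 note: 0% = plate median of test compound wells and 100% = cytotoxic reference compound wells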
MT stabilizer = microtubule stabilizers in HeLa cells, primary screen, imaging, high-content imaging. HeLa tubulin immunostaining HCS, 24 h; share of cells brighter than vehicle mean+2SD. % tubulin-high responders, % at 10 µM. actives 0.83% (n = 200,000). AID 2205, 2009;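 active = plate Z-score above 3 for both tubulin-high and condensed-nucleus cell shares, with cell loss under 80%, at 10 µM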;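 note: anti alpha tubulin signal scored within the nucleus-defined area of each cell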
bCat nuc transl = modulators of beta-catenin nuclear translocation, primary screen, imaging, HeLa cells, immunofluorescence, high-content | nuclear translocation activity, % at 5 µM | actives 0.3% (n = 190,000);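 active = nuclear translocation activity above 50% at 5 µM, with a well cell count of 50 or more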;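 note: per-cell ratio of nuclear to cytoplasmic median beta-catenin stain intensity; plate controls were DMSO negative control for no effect and GSK-3 inhibitor IX positive control for full effect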
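test system = HeLa cells, endogenous beta-catenin | dosing = single 5 µM dose plus 0.02–20 µM confirmation series | times = compound treatment 24 h, 37°C, 5% CO2 | technique = beta-catenin immunofluorescence imaging with DAPI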
APP 5UTR inh = inhibitors of APP translation via 5'UTR reporter, primary screen, APP 5'UTR luciferase, SH-SY5Y cells; SH-SY5Y APP 5'UTR-luciferase reporter, luminescence; inhibition, % at 2 µM; actives 0.82% (n = 190,000);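 active = inhibition above a set limit, derived from the sample mean plus 3 SD, cut at about 45% in these data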
Ba/F3 V617F tox = reduced viability of JAK2V617F-dependent Ba/F3 cells, primary screen, JAK2V617F inhibitor project, cell-based, Ba/F3 EpoR-JAK2V617F, luminescence | AID 1446, 2008 | inhibition, % at 5.6 µM | actives 1.1% (n = 220,000) | ATP luminescence;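 active = inhibition above the campaign mean plus 3 SD over all tested compounds, cut at about 24% in these data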;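 note: cytokine-independent growth of Ba/F3 cells driven by EpoR plus mutant JAK2; 0% = DMSO-treated cells and 100% = JAK inhibitor I control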
IEC-6 cytotox cf = cytotoxic compounds in IEC-6 epithelial cells, confirmation, cytotoxicity control, cell-based, luminescence; shares compounds with IEC-6 cytotox; IEC-6 rat intestinal epithelial viability; inhibition, % at 5 µM; actives 63% (n = 1,900);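 note: 0% = vehicle and 100% = reference cytotoxic drug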
An asterisk follows results filed as active. Compounds with a hit are over-represented: about 2.2% of the library has one in this group of screens. Cut-off read from the data, not from the text of the source, unless noted: active = inhibition above about 22%; inactive = the rest.

Screening O=C(N/N=C/C(Br)=C\c1ccccc1)c1n[nH]c2c1CCC2 returned BaF3 tox 78*, IEC-6 cytotox 75*, MT stabilizer 15*, APP 5UTR inh 96*, Ba/F3 V617F tox 85* and IEC-6 cytotox cf 82*.
CC1=Nc2cc(C(=O)NCC3CCCO3)ccc2Sc2ccc(C)cc21 (centres undefined) was read as IEC-6 cytotox 79* and IEC-6 cytotox cf 53*.
Screening COC(c1ccc(Cl)cc1)(c1ccc(Cl)cc1)C(Oc1nc(C)cc(C)n1)C(=O)O (centres undefined) returned IEC-6 cytotox 0.
Screening Cc1ccc(/C=N/NC(=O)c2n[nH]c3c2CCCC3)cc1 returned BaF3 tox 93*, IEC-6 cytotox 88*, bCat nuc transl 58*, Ba/F3 V617F tox 93* and IEC-6 cytotox cf 83*.
For O=C(CSc1nc2ccccc2c(=O)n1Cc1ccccc1)Nc1ccc(Br)cc1C(=O)O the results were IEC-6 cytotox 34* and IEC-6 cytotox cf 20.
Screening CCc1ccc(C(=O)NNC(=O)CCC2CCCCC2)cc1 returned IEC-6 cytotox -6.
For Cn1c(C(=O)OCC(=O)NCc2ccco2)cc2sccc21 the results were BaF3 tox 2, IEC-6 cytotox -3, MT stabilizer 3, bCat nuc transl 9, APP 5UTR inh -19 and Ba/F3 V617F tox 0.
Screening COc1cc(C(=O)N/N=C/c2coc3ccccc3c2=O)cc(OC)c1OC returned IEC-6 cytotox 70* and IEC-6 cytotox cf 2.
Screening CCOc1ccc(C(C)=O)cc1COc1cccnc1[N+](=O)[O-] returned IEC-6 cytotox 28* and IEC-6 cytotox cf 24*.
For O=C(O)CNc1nc(Cl)ccc1[N+](=O)[O-] the results were BaF3 tox 4, IEC-6 cytotox 3, MT stabilizer 2, bCat nuc transl -1, APP 5UTR inh -1 and Ba/F3 V617F tox 0.
Nc1ccc(C(=O)n2c3ccccc3c3ccccc32)cc1 was read as BaF3 tox 73*, IEC-6 cytotox 83*, MT stabilizer 45*, APP 5UTR inh 94*, Ba/F3 V617F tox 68* and IEC-6 cytotox cf 58*.
CCOC(=O)N1CCN(c2nc(-c3ccccc3)c3ccccc3n2)CC1 was read as IEC-6 cytotox 0.
Screening Cc1ccc(-n2c(O)c(/C=C3/C(c4ccccc4)=Nc4ccccc43)c(=O)[nH]c2=O)cc1 returned BaF3 tox 61*, IEC-6 cytotox 66*, MT stabilizer 18*, bCat nuc transl 0, APP 5UTR inh 76*, Ba/F3 V617F tox 74* and IEC-6 cytotox cf 60*.
COc1ccccc1C(=O)NNC(=S)NC(=O)c1cccs1 was read as IEC-6 cytotox 48* and IEC-6 cytotox cf 28*.
Screening Cc1ccc(C(=O)Nc2ccccc2SCC2CSc3nc4ccccc4c(=O)n32)cc1 (centres undefined) returned BaF3 tox 6, IEC-6 cytotox 70*, MT stabilizer 2, APP 5UTR inh 3, Ba/F3 V617F tox 4 and IEC-6 cytotox cf 45*.
Screening COc1cc2ncnc(Nc3ccc4c(c3)OCO4)c2cc1OC returned IEC-6 cytotox 27* and IEC-6 cytotox cf 58*.
Screening COc1ccc(C(=O)N/C(=C/c2ccc(Cl)cc2)C(=O)Nc2ccc(C(=O)O)cc2)cc1 returned IEC-6 cytotox -6.
`O=C(Nc1ccc(N2CCOCC2)c(F)c1)c1cccs1` gave IEC-6 cytotox 9.
